Laboratory results as given in the RNAGym collection of RNA variant scans (doi:10.1126/science.aae0568).
Fewer inactive variants are shown than the library holds.

B1: tRNA (parent)
chain: GUUCCGUUGGCGUAAUGGUAACGCGUCUCCCUCCUAAGGAGAAGACUGCGGGUUCGAGUCCCGUACGGAACG

Variants of: B1
Test: yeast fitness relative to wild type (ratio to wild type); higher = fitter; tRNA-Arg(CCU), competitive growth, 37 C, YPD
Method in brief: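 Amplicons of the tRNA-Arg(CCU) gene were sequenced, 100-nucleotide paired-end, from the start population and from each end population of a pooled yeast competition. The competition, in six parallel replicates, lasted 24 hours in YPD at 37°C. Fitness relative to wild type was calculated from changes in genotype frequencies. Genotypes had to have ≥ 100 starting reads, and estimates < 0.5 were set to 0.5.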
With U13C C27A C61A the yeast fitness was ≤ 0.5. Variant U13C A14G C24A U32G A37C U64A has a yeast fitness of 0.646. With U13C C24U G41A C62A the yeast fitness was ≤ 0.5. For A14C A40U C55G C61U C66U, the yeast fitness was ≤ 0.5. A14C A45U A69U showed a yeast fitness of 0.619. In the case of A14C C24A A37G C60U, the yeast fitness is reported as ≤ 0.5. In the case of U13C G23A, the yeast fitness is reported as 0.759. For U13C A36G C46A C49A, the yeast fitness was ≤ 0.5. U13A C33U gave a yeast fitness of 0.754. Work on U13G U19A C27G yielded a yeast fitness of 0.626. U13C U59A gave a yeast fitness of 0.768. U13C U59C gave a yeast fitness of 0.858. In the case of A14C C22U C34A, the yeast fitness is reported as ≤ 0.5. With A14C C30A C31G U64A the yeast fitness was 0.584. U13A C29G C30G C49A G56C C61U showed a yeast fitness of 0.635. With A14C C27U C30U C34A C62A the yeast fitness was ≤ 0.5. For A14C U16A G41C, the yeast fitness was ≤ 0.5. In the case of G12C U16A C60G C61U G68A, the yeast fitness is reported as ≤ 0.5. With U13C C30G A37U U47C A70G the yeast fitness was ≤ 0.5. In the case of A14C U16C A21G C29A C34U A69U, the yeast fitness is reported as ≤ 0.5. For A14C G67A, the yeast fitness was 0.695. For G12C U13A G23A A37C C61U, the yeast fitness was 0.586. For A14C A20G, the yeast fitness was 0.647. With U13A C27U the yeast fitness was 0.984. With U13C G51C G67A the yeast fitness was ≤ 0.5. G12C G44C C66U showed a yeast fitness of 0.573. Variant A14C G17A has a yeast fitness of 0.679. For A14C C55A A65U, the yeast fitness was ≤ 0.5. A14C A37C G51A U59A showed a yeast fitness of 0.56. With U13C C49G C61G the yeast fitness was ≤ 0.5. U13G C55A gave a yeast fitness of 0.502. With U13C C29G A36G G41A the yeast fitness was ≤ 0.5. For G12C G25C C66G, the yeast fitness was ≤ 0.5. Variant U13G U26A A45C A69C has a yeast fitness of 0.577. In the case of U13A G17A G51A C62U G67C, the yeast fitness is reported as ≤ 0.5. In the case of G12C U54A A65C, the yeast fitness is reported as ≤ 0.5. For U13C G44C G58C, the yeast fitness was 0.661. In the case of U13C G25C C27G, the yeast fitness is reported as 0.539. In the case of A14C C29A G50A G68C A70C, the yeast fitness is reported as ≤ 0.5. A14C A45G showed a yeast fitness of 0.611. Work on U13A A21C A42G yielded a yeast fitness of 0.502. With U13A C24G G25A G39C A40C G51C A69U A70C the yeast fitness was ≤ 0.5. In the case of G12C U13C U26A C33A C34G, the yeast fitness is reported as ≤ 0.5. With G12C U19A C27G A65C the yeast fitness was 0.557. For U13C A21C C31U, the yeast fitness was ≤ 0.5. Work on A14C C61G yielded a yeast fitness of 0.536. With U13A C31A G44A A65G A70U the yeast fitness was ≤ 0.5. For U13A C33G U54A U59A G67A, the yeast fitness was 0.504. With A14C A69C the yeast fitness was 0.654. With U13C C46G the yeast fitness was 0.97. U13C A43U A70G showed a yeast fitness of 0.966. U13G C33U G41C showed a yeast fitness of 0.581. For A14C A15U C27U U32C U35G A70U, the yeast fitness was ≤ 0.5. In the case of A14C A20G A42C G48C, the yeast fitness is reported as ≤ 0.5. In the case of U13G G18C C30U C33G A65C A70G, the yeast fitness is reported as ≤ 0.5. For G12C G18C G67U, the yeast fitness was ≤ 0.5. U13G A69U gave a yeast fitness of 0.931. Work on U13A A40U A43C yielded a yeast fitness of 0.693. For U13G U16G C31G C49U A57G, the yeast fitness was ≤ 0.5. In the case of A14C C24A C61A, the yeast fitness is reported as ≤ 0.5. In the case of U13A C27U C55G, the yeast fitness is reported as ≤ 0.5. For G12U A15G A20C C24G, the yeast fitness was ≤ 0.5. For U13A C22G G25C C27U C30G A36G C55A A69U, the yeast fitness was ≤ 0.5. In the case of A14C A57C C62U, the yeast fitness is reported as ≤ 0.5. In the case of A14C C24G G39A, the yeast fitness is reported as ≤ 0.5. For U13A A14G C66U G68C, the yeast fitness was ≤ 0.5. For A14C A21U A42C G58C, the yeast fitness was ≤ 0.5. Work on U13G C22U G25A yielded a yeast fitness of 1.01. In the case of U13C G17A U47C A65G, the yeast fitness is reported as ≤ 0.5. For U13G C22U C30A, the yeast fitness was 0.598. Variant U13G C22U G63A has a yeast fitness of 0.707. For U13A A15C C33G C49U A69C, the yeast fitness was ≤ 0.5. A14C U26A C29U C49U C62G G68C gave a yeast fitness of 0.519. For A14C C22A C46A, the yeast fitness was 0.605. Variant U13C C29G A65U A70U has a yeast fitness of 0.588. With A14C U35C A69U the yeast fitness was ≤ 0.5. U13A C22U gave a yeast fitness of 0.859. U13G A21C C46U G50A gave a yeast fitness of 0.582. In the case of U13C C22U C30U, the yeast fitness is reported as ≤ 0.5. In the case of U13C C33U A45G G50A C66A A70U, the yeast fitness is reported as ≤ 0.5. With G12C G18C U35A G39A U53A the yeast fitness was ≤ 0.5. In the case of G12C U19G A20C A21C C31U C61A, the yeast fitness is reported as ≤ 0.5. With U13G U16C G63C the yeast fitness was ≤ 0.5.
